sPLA2-III inh: human group III sPLA2 inhibitors, primary screen, biochemical, QFRET, BODIPY PC-A2 liposome substrate; Group 3 secretory phospholipase A2 (Homo sapiens), Q9NZ20; QFRET BODIPY PC-A2 liposome hydrolysis, fluorescence; inhibition, % at 12.2 µM; 370,000 tested, 0.56% active;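 active = inhibition above mean plus 3 SD of compounds lying within the high and low control bounds, cut at about 19% in these data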
MC4R barr agon: MC4R agonists recruiting beta-arrestin, primary screen, cell-based, luminescence, agonist arm of biased-ligand search; 360,000 tested, 0.98% active; AID 540308, 2011; Melanocortin receptor 4 (Homo sapiens), P32245; U2OS MC4R beta-arrestin complementation; percent of melanotan II response, DMSO zero; activation, % at 8.9 µM;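 active = activation above a per-plate cutoff, the mean activation of sample wells on that plate plus 3 SD, cut at about 8% in these data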
Target sequence (P32245 whole entry, looked up): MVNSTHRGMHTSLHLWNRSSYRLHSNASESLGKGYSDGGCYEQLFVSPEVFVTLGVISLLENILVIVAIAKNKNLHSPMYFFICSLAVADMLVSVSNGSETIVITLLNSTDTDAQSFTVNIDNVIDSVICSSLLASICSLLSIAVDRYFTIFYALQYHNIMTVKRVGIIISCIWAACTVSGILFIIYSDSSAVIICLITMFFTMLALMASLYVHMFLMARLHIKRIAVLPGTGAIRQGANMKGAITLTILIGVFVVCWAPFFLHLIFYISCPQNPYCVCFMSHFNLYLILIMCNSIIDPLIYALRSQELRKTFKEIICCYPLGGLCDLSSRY
Granule exo inh: LAMP-1 surface exposure blockers, TALL-104 cells – cell-based, flow cytometry, MLPCN library, primary screen; TALL-104 LAMP-1 surface exposure; cells stimulated with thapsigargin and PMA; inhibition, % at 10 µM; 360,000 tested, 0.66% active; AID 651702, 2012;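 active = inhibition above about 55%, limit read from the data; inconclusive = no clear call, values can overlap the other calls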
MC4R antag cAMP: MC4R antagonists of cAMP signaling, primary screen, cell-based, TR-FRET, antagonist arm of biased-ligand search; Melanocortin receptor 4 (Homo sapiens), P32245; MC4R-expressing cells, MTII-stimulated cAMP, LANCE TR-FRET; inhibition, % at 6.5 µM; 360,000 tested, 0.48% active; AID 540295, 2011;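 active = inhibition above its plate's cutoff, the mean of tested wells on that plate plus 3 SD, cut at about 29% in these data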
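Material – human MC4R-expressing U2OS cells · Repeats – no replicates · Detection – TR-FRET with Eu-cAMP and labeled anti-cAMP, 671 nm · Times – compound 30 min, challenge 1 h, detection 1 h · Compound – single nominal compound dose of 6.5 µM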
NTR1 ag: agonists of human NTR1, primary screen, imaging, U2OS cells, beta-arrestin-GFP, high content; 330,000 tested, 0.17% active; AID 493036, 2011; activation, % at 20 µM; Neurotensin receptor type 1 (Homo sapiens), P30989; NTR1-U2OS beta-arrestin-GFP spot imaging, agonist mode;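 active = activation at or above 40% of the spot to cytoplasm intensity ratio, with at least 20 cells analyzed; inconclusive = wells under 20 cells, flagged as cytotoxic or low count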
Target sequence (P30989 whole entry, looked up): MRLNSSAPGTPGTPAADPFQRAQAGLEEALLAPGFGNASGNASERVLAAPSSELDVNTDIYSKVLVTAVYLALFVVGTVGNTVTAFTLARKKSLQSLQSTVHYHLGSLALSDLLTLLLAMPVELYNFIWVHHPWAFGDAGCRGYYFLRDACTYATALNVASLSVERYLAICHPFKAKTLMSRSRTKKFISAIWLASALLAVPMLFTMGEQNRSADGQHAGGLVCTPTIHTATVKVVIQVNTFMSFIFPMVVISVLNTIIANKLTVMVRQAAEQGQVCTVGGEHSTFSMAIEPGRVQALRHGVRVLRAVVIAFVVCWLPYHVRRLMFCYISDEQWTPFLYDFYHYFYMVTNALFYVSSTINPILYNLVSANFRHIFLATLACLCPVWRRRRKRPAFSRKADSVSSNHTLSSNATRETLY
A1 inh: caspase 3/7 activation in MEF A1-2A-BIM cells, primary screen, A1 inhibitor project, cell-based, luminescence, HTS; caspase activation, % (test concentration not listed); Caspase-Glo 3/7 luminescence, 3 h; percent of clofoctol response, vehicle zero; 330,000 tested, 0.066% active;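 active = over half of replicate activation scores above 10%, or exactly half above 10 with the replicate mean above 10; inconclusive = replicate mean below 10 yet half the replicates above 10; inactive = over half of replicates below 10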
Of the large screens only hits and unclear results are named; the others gave an inactive call. Rows were chosen to be rich in hits. Some 2.5% of all compounds tested hit in one or more screens of this group.

O=C(CCl)Nc1cccc(Oc2ccccc2)c1	MC4R barr agon 8.9
O=c1n(S(=O)(=O)c2cccc3cccnc23)c2ccccc2n1S(=O)(=O)c1cccc2cccnc12	Granule exo inh 68.1 (no result: sPLA2-III inh)
Cc1ccc(-n2c3nc(=O)[nH]c(=O)c-3cc3cc([N+](=O)[O-])ccc32)cc1	sPLA2-III inh 28.1
CN(C)C(=O)c1cccc(-c2cnc3c(NC=O)cc(-c4cccc(F)c4)cn23)c1	none (no result: NTR1 ag, A1 inh)
Cc1cc(C)c(O)c(-c2cc(C(=O)NCCc3ccc(S(N)(=O)=O)cc3)[nH]n2)c1	Granule exo inh 63.2
COC(=O)[C@]12C[C@H](CC(=O)NCC34CC5CC(CC(C5)C3)C4)C(=O)N(Cc3ccccc3)C1=C[C@H](C(C)C)O[C@@H]2C1CC1	none (no result: MC4R barr agon, Granule exo inh, MC4R antag cAMP, NTR1 ag, A1 inh)
Cc1c(C)c(C)c(S(=O)(=O)N2CCNCC2)c(C)c1C	none
COc1ccc(OC)c(-c2csc(NC(=O)Cc3cc(OC)c(OC)c(OC)c3)n2)c1	none
CCc1cc2c(=O)c(-c3cnn(-c4ccccc4)c3)c(C)oc2cc1OCC(=O)Nc1cccc(C)c1	A1 inh 7.9
N#CC(C#N)=c1ccc2c(c1)N1C3=C(CCCC3)CC3CCCCC31N=2 (stereo not given)	Granule exo inh 64.0
COC(=O)c1cc(-c2cnc(OC)nc2OC)c(=O)n2c1CCC2	none (no result: MC4R barr agon, Granule exo inh, MC4R antag cAMP, NTR1 ag, A1 inh)
COc1ccc2c(c1)CNC2CS(=O)(=O)NCc1ccccc1 (stereo not given)	none (no result: MC4R barr agon, Granule exo inh, MC4R antag cAMP, NTR1 ag, A1 inh)
Cc1[nH]c2ccccc2c1Cc1n[nH]c(=S)o1	none
CN1CCN(CC(=O)N2CCn3c4c(c5cc(C6CCCCC6)ccc53)CCCC42)CC1 (stereo not given)	MC4R barr agon 27.4, Granule exo inh 76.8 (no result: sPLA2-III inh)
O=C(NCc1ccccc1)C(=O)Nc1nc(C23CC4CC(CC(C4)C2)C3)cs1	none
O=C(Nc1cccc(-c2nc3ccccc3[nH]2)c1)c1cccc(NC(=O)c2ccco2)c1	NTR1 ag 41.1
O=C(CNc1ccc(F)cc1)c1ccccc1	none
O=[N+]([O-])c1cc(Cl)ccc1Sc1cccc2cccnc12	MC4R barr agon 8.8
CCOC(=O)N1CCN(c2ncnc3c2[nH]c2ccc(OC)cc23)CC1	none
COc1ccc(CC(=O)NCC2CCN(C(=O)C(=O)c3cc4ccccc4o3)CC2)cc1	none (no result: MC4R barr agon, Granule exo inh, MC4R antag cAMP, NTR1 ag, A1 inh)
c1ccc(CC[C@@H]2CC[C@@H](CCc3ccccc3)N2)cc1	MC4R barr agon 8.4
COc1cc(CNCc2ccccn2)ccc1OCc1ccc(Cl)cc1Cl	MC4R barr agon 9.2, MC4R antag cAMP 30
COC(=O)c1ccc2c(=O)n(Cc3ccc4c(c3)OCO4)c(=S)[nH]c2c1	A1 inh 6.3
NC(=S)N/N=C/c1ccc(-c2ccccc2)o1	Granule exo inh 91
CCC(C)c1ccccc1NC(=O)COC(=O)c1ccc2[nH]c3c(c2c1)CCCC3 (stereo not given)	Granule exo inh 61
O=C(COc1ccccc1F)Nc1ccc2[nH]c(=O)[nH]c2c1	none
CCCC[C@H]1C2CC(OC(=O)Nc3ccccc3C)C(C2)[C@H]2CCCCN21 (stereo not given in full)	none (no result: MC4R barr agon, Granule exo inh, MC4R antag cAMP, NTR1 ag, A1 inh)
Cc1c(C(=O)OCC(=O)Nc2ccc(N3CCOCC3)cc2)oc2ccccc12	MC4R barr agon 9.2
O=c1ccc2cc(S(=O)(=O)N3CCN(c4ccccc4)CC3)ccc2[nH]1	none
CC(C)(C)OC(=O)N1CCN(C(=O)c2[nH]cnc2C(=O)N[C@@H](Cc2ccccc2)C(=O)OCc2ccccc2)CC1	none
CC1(C(=O)NS(=O)(=O)c2cccc(OC(F)F)c2)CCN1C(=O)CCc1cccs1 (stereo not given)	none (no result: NTR1 ag, A1 inh)
CC(C)c1nc(C(=O)N2CCc3c([nH]c4ccccc34)C2c2ccccn2)cs1 (stereo not given)	MC4R barr agon 9.0
O=C(CSc1ccc(Cl)cc1)Nc1ccc(C2SCCS2)cc1	MC4R barr agon 9.6
Cc1ccccc1-c1nc2ccccc2c(=O)n1/N=C/c1ccccc1[N+](=O)[O-]	Granule exo inh 66.9
O=C(Nc1ccsc1C(=O)NC1CCCCC1)c1ccc(F)cc1	MC4R barr agon 12.0
O=C(COC(=O)Cc1ccccc1F)Nc1ccc2[nH]c(=O)[nH]c2c1	none
COc1ccc(/C=C2/SC(=S)N(CCCC(=O)Nc3cccc(O)c3)C2=O)cc1	Granule exo inh 96.9
O=C(CSc1c(F)c(F)cc(F)c1F)Nc1ccc(C2SCCS2)cc1	MC4R barr agon 8.5
O=c1c2c3nc4ccccc4nc3n(Cc3ccccc3)c2ncn1Cc1ccco1	Granule exo inh 93.3 (no result: NTR1 ag, A1 inh)
CC(Sc1nnc(CNC(=O)c2ccco2)n1C)C(=O)Nc1nccs1 (stereo not given)	none
CCCCOc1ccc(C(=O)N/C(=C\c2cccc([N+](=O)[O-])c2)C(=O)OCCC)cc1	MC4R barr agon 8.8
COCCN1Cc2cc(C(=O)OC)c3c(c2C1=O)c1cc(OC)ccc1n3S(=O)(=O)c1ccc(F)cc1	none (no result: MC4R barr agon, Granule exo inh, MC4R antag cAMP, NTR1 ag, A1 inh)
S=C1NCN(CC2CC2)CN1	none (no result: MC4R barr agon, Granule exo inh, MC4R antag cAMP, NTR1 ag, A1 inh)
Cc1ccccc1CN[C@@H]1CC[C@@]23CCCN2C(=O)CCC[C@H]3C1	none (no result: MC4R barr agon, Granule exo inh, MC4R antag cAMP, NTR1 ag, A1 inh)
CC(=O)N[C@@H]1C[C@@H]2O[C@@H](CO)CC[C@@H]2O[C@@H]1CCc1ccc(C#CC2(O)CCCC2)cc1	none (no result: MC4R barr agon, Granule exo inh, MC4R antag cAMP, NTR1 ag, A1 inh)
CC(C)(C)c1ccc(C(=S)N2CCN(c3ccccc3)CC2)cc1	MC4R barr agon 9.0
Cc1ccc(C)c(NC(=S)N2CCN(c3cccc(C(F)(F)F)c3)CC2)c1	MC4R barr agon 9.1
O=C(Nc1ccc(Br)c(C(F)(F)F)c1)[C@@H]1CC=C[C@@H]2CCN(CC3CC3)C(=O)[C@@H]21	none (no result: MC4R barr agon, Granule exo inh, MC4R antag cAMP, NTR1 ag, A1 inh)
O=C1c2ccccc2NC(c2cccc([N+](=O)[O-])c2)N1CCc1ccccc1 (stereo not given)	Granule exo inh 76.4
Cc1ccc2nc(Cl)c(/C=C/C(=O)c3ccco3)cc2c1	Granule exo inh 86.0
CC(C)NCC(O)Cn1c2c(c3ccccc31)CCc1c-2cnn1-c1ccccc1 (stereo not given)	sPLA2-III inh 21.3
CC1CCCN(S(=O)(=O)c2ccc(C(=O)Nc3nnc(C4CC4)o3)cc2)C1 (stereo not given)	none
COC1=C(OC)C(=O)C(Sc2ccc3ccccc3c2)=CC1=O	Granule exo inh 86 (no result: NTR1 ag, A1 inh)
COc1ccccc1Cc1c(-c2ccc(C)cc2)nc2ccc(C)cn12	none (no result: MC4R barr agon, Granule exo inh, MC4R antag cAMP, NTR1 ag, A1 inh)

Compound activity: PubChem, several laboratories
